Entries after “also recorded” stand apart in the source; their conditions may differ.
Columns and labels:
[1] = target: hERG channel (Homo sapiens, UniProt Q12809); assay: hERG channel inhibition, in vitro; format: biochemical; conditions: read-out: hERG IC50
[2] = Comparative 14-day repeated-dose toxicity study with BAY964; format: in vivo, male ICR mice; conditions: for exposure multiple: reference not defined
Procedure, shortened: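 Male ICR mice were dosed orally once daily for 14 days under GLP. Prodrug arm: 30, 100 or 300 mg/kg in 0.1% kolliphor EL (vehicle n=6; dose groups 6 main + 3 TK). Comparator arm: 30-1000 mg/kg, with 30 mg/kg given only as single-dose TK. Endpoints were clinical signs, body weight, food/water intake, haematology, serum chemistry, organ weights and H&E histopathology. TK was sampled on days 1 and 14.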

hERG channel, sequence (Q12809 whole entry): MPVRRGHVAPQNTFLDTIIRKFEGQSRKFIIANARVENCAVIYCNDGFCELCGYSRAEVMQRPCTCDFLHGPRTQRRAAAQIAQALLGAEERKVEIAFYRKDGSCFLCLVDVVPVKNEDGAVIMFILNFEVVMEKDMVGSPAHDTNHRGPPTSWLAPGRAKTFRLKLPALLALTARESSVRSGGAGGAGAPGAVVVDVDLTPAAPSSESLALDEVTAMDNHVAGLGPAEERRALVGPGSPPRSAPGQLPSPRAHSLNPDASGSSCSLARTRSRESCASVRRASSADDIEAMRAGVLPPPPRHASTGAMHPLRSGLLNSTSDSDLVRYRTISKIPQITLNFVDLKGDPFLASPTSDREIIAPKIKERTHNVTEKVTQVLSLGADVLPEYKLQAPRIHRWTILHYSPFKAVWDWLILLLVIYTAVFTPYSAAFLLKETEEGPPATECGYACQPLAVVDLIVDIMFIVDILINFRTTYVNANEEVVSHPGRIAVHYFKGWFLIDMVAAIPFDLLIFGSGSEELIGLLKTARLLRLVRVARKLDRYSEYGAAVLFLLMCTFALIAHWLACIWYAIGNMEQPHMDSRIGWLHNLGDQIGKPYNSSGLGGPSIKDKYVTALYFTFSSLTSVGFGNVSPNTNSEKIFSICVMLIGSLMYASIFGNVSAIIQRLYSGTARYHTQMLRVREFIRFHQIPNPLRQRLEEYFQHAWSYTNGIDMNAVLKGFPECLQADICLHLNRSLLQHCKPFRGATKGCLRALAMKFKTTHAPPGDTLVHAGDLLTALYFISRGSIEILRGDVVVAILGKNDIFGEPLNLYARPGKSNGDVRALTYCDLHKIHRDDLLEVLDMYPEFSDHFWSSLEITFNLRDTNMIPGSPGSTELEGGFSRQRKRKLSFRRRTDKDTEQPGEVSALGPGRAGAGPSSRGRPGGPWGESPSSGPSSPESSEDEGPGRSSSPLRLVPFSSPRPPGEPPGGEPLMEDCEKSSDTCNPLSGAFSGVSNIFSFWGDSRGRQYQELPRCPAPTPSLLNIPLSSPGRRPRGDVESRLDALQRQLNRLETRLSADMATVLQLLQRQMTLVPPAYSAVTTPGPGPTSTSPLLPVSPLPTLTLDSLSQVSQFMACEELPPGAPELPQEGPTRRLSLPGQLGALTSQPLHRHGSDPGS

## C[C@@H](CO)NC(=O)c1cc(-c2ccc(Cl)cc2)nn(-c2cnn(C)c2)c1=O [BAY964]
[1]
  IC50: > 10 µM
[2]; 100 mg/kg, 14 days
  toxicological findings: MCHC ↓, TG ↓, liver, spleen
[2]; 100 mg/kg
  exposure multiple: 1.9 ×
[2]; 300 mg/kg, 14 days
  toxicological findings: liver, spleen; hematological changes
[2]; 300 mg/kg
  exposure multiple: 3.6 ×
[2]; 1000 mg/kg, 14 days
  toxicological findings: gastrointestinal, liver, spleen, kidney lesions
[2]; 1000 mg/kg
  exposure multiple: 7.0 ×
[2]; 100-1000 mg/kg, 14 days
  Target organ: liver, spleen, gastrointestinal tract, and kidney; also recorded: Liver, spleen, GI tract, kidney
